In ChEMBL document CHEMBL2331331 (J Med Chem, 2013) one finds IC50 and Kd data, which are given here for 33 molecules.

Structures are written as SMILES. Some results are limits rather than exact numbers.

For one assay, the system named is HeLa. The assay can be described thus: Cytotoxicity against human HeLa cells assessed as growth inhibition after 72 hrs by MTT assay. The class given is functional, cell-based. Put shortly:
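MTT viability assay with serial inhibitor dilutions for 72 h at 37 °C, then MTT for 2–4 h and OD read at 570 nm. Leukemia lines were seeded at (1–4) × 10⁴ cells/well and lysed with 20% acidified SDS. Adherent lines were seeded at (2–5) × 10³ cells/well, dosed after 24 h and dissolved in DMSO. Triplicate; mean ± SD.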

Assay [1] concerns the target Vascular endothelial growth factor receptor 2 (Danio rerio, UniProt Q5GIT4). The assay can be described thus: Inhibition of VEGFR2 in transgenic zebrafish embryo assessed as inhibition of intersegmental vessels formation measured 33 hrs post fertilization by fluorescence microscopic analysis. Summed up: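 FLK-1:EGFP transgenic zebrafish embryos, 10 per well, exposed at 28.5 °C from 15 to 31 hpf to compound in fish water at 1.25, 2.5 or 5 μM (diluted from a 10 mmol/L DMSO stock); 0.3% DMSO as vehicle control. Embryos were imaged at 33 hpf, and ISVs above the yolk extension were scored for length. n = 11, mean ± SD, ANOVA.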

Assay [2] addresses Vascular endothelial growth factor receptor 2 (Homo sapiens, UniProt P35968). The assay can be described thus: Inhibition of VEGFR2 (unknown origin).
Assay [3] concerns the target Receptor-type tyrosine-protein kinase FLT3 (Homo sapiens, UniProt P36888, ITD). The assay can be described thus: Binding affinity to FLT3-ITD mutant (unknown origin).
Assay [4] has as its target T1, Receptor-type tyrosine-protein kinase FLT3 (Homo sapiens, UniProt P36888).
T1 sequence (P36888 whole entry): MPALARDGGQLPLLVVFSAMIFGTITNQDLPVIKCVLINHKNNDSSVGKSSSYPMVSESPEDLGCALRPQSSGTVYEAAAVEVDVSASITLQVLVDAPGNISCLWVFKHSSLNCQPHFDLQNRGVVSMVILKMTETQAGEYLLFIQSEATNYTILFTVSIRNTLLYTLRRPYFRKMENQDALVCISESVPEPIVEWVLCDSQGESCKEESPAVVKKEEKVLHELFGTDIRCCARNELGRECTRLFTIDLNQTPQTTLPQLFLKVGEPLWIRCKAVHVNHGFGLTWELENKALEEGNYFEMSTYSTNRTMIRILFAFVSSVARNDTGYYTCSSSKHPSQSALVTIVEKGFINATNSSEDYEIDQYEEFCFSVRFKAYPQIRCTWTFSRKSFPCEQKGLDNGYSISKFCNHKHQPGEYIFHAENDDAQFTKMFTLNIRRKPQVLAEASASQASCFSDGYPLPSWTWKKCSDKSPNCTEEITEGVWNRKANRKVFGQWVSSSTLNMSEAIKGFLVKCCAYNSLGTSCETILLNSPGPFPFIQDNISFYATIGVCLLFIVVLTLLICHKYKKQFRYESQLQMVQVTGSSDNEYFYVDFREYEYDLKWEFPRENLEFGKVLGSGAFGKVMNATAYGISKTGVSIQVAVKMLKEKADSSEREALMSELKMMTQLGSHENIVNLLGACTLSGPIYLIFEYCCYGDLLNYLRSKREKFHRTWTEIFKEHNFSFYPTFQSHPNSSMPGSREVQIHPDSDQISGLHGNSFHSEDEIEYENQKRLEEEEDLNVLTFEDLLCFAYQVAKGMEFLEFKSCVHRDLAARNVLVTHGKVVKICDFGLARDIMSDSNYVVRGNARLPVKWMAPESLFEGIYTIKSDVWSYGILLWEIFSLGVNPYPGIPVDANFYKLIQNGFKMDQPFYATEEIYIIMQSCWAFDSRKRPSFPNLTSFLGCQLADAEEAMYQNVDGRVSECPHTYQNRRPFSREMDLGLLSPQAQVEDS
Briefly: Inhibition of FLT3 (unknown origin).

Sequence of Vascular endothelial growth factor receptor 2 (Danio rerio, UniProt Q5GIT4) (Q5GIT4 whole entry): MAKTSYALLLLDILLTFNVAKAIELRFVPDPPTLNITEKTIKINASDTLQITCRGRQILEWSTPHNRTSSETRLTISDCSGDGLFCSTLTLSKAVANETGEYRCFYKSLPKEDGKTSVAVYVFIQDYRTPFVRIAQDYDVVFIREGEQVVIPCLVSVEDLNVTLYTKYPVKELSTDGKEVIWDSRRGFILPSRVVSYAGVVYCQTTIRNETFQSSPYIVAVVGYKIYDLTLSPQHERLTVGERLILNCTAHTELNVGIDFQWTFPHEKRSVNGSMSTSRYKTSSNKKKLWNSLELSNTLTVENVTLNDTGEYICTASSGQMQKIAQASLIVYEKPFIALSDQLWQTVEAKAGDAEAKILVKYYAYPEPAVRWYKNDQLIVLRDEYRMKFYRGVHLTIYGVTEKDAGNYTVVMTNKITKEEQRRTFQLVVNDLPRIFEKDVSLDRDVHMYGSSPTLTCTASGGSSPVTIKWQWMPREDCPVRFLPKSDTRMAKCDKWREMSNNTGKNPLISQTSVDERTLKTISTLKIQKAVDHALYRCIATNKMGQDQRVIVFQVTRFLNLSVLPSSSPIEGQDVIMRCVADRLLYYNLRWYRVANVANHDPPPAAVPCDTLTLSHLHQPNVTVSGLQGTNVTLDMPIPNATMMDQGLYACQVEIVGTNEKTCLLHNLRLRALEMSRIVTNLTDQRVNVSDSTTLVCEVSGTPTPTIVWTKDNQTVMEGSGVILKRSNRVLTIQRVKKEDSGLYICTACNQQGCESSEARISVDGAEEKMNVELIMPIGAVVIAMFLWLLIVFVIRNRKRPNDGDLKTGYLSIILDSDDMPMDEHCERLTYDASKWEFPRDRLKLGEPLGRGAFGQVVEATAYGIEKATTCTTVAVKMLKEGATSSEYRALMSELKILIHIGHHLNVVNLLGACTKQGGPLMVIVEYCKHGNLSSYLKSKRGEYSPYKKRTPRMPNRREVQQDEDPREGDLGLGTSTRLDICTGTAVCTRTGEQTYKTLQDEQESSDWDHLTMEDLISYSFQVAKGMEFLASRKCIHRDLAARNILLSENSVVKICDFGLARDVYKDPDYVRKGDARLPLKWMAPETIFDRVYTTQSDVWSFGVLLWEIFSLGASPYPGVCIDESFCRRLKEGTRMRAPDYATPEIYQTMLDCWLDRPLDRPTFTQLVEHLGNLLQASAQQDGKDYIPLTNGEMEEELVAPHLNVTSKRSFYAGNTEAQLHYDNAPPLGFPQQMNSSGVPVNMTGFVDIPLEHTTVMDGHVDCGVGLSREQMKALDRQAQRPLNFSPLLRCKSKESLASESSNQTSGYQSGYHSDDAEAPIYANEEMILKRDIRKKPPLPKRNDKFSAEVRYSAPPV
Sequence of Vascular endothelial growth factor receptor 2 (Homo sapiens, UniProt P35968) (P35968 whole entry): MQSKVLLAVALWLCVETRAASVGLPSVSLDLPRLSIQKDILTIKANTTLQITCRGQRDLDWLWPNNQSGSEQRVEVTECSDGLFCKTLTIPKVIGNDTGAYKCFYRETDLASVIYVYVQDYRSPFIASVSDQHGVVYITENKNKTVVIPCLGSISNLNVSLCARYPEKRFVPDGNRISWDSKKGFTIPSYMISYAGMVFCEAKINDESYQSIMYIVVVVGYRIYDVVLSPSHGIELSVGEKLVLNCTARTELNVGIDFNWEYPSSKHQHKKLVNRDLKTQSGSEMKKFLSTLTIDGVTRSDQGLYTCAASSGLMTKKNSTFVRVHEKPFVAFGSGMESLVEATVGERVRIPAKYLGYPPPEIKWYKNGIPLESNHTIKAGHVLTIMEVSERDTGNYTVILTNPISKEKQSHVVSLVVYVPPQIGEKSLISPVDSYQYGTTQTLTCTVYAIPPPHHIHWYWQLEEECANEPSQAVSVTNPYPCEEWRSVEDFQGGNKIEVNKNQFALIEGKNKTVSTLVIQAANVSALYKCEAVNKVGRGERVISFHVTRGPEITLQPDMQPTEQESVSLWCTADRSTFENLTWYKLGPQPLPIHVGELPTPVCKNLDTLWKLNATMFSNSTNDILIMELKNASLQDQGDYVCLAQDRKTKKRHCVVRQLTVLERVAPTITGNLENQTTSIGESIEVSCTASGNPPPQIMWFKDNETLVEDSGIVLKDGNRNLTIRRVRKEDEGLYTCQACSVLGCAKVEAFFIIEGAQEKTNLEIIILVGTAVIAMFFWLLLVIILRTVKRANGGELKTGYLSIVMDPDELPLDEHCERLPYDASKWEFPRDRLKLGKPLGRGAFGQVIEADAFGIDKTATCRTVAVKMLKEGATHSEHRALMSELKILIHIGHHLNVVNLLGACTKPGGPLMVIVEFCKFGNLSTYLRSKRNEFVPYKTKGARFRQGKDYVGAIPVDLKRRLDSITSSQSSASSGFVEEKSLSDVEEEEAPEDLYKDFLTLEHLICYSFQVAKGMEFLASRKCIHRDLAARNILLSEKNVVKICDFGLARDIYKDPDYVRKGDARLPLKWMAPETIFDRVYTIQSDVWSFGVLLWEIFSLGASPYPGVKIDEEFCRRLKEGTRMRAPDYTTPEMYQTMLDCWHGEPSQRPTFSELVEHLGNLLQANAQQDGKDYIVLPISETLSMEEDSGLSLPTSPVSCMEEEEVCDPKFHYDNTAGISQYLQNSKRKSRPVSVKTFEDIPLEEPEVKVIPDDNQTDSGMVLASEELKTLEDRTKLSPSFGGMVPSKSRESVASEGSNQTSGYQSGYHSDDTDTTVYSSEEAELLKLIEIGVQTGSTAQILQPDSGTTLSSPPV

One may read the IC50 as the concentration that gives 50% inhibition. Take `CC(NC(=O)Nc1ccc(Nc2ncnc3[nH]ncc23)cc1)c1ccccc1` (stereo not given): the IC50 with HeLa is > 10 µM; in assay [1] it was > 100 µM.

As to `O=C(Nc1ccccc1)Nc1ccc(Oc2ncnc3n[nH]cc23)cc1`, the IC50 in the assay on HeLa is > 10 µM; in assay [1], 20.2 µM.

As to `CC(C)c1cccc(NC(=O)Nc2ccc(Oc3ncnc4n[nH]cc34)cc2)c1`, the IC50 was > 10 µM with HeLa and 7.73 µM in assay [1].

For the molecule `O=C(Nc1ccc(Br)cc1)Nc1ccc(Nc2ncnc3n[nH]cc23)cc1`, the 50% inhibitory concentration (IC50) is > 10 µM in the assay with HeLa and > 100 µM in assay [1].

In the case of `O=C(Nc1ccc(Br)cc1)Nc1ccc(Oc2ncnc3[nH]ncc23)cc1`, the IC50 with HeLa is > 10 µM; in assay [1], 74.7 µM.

Consider `CC(NC(=O)Nc1ccc(Oc2ncnc3n[nH]cc23)cc1)c1ccccc1` (stereo not given), for which the IC50 in the assay with HeLa was > 10 µM; in assay [1], > 98.2 µM.

Take `Cc1cccc(NC(=O)Nc2ccc(Nc3ncnc4n[nH]cc34)cc2)c1C`: the IC50 with HeLa was > 10 µM; in assay [1], > 100 µM.

For `COc1cccc(NC(=O)Nc2ccc(Oc3ncnc4n[nH]cc34)cc2)c1`, the IC50 was > 10 µM in the assay on HeLa and 82 µM in assay [1].

For `O=C(Nc1ccc(Oc2ncnc3n[nH]cc23)cc1)Nc1cccnc1`, the results for the IC50 (in the assay on HeLa; in assay [1]) were > 10 µM and > 100 µM, respectively.

For `O=C(Nc1cccc(Oc2ncnc3n[nH]cc23)c1)c1ccc(C(F)(F)F)cc1`, the IC50 in the assay on HeLa is > 10 µM; in assay [1], > 100 µM.

With `O=C(Cc1ccc(C(F)(F)F)cc1)Nc1cccc(Oc2ncnc3[nH]ncc23)c1`, the IC50 was > 10 µM with HeLa and > 100 µM in assay [1].

Regarding `O=C(Nc1cccc(Oc2ncnc3[nH]ncc23)c1)c1ccc(Br)cc1`, the IC50 in the assay with HeLa was > 10 µM; in assay [1], > 100 µM.

As to `O=C(Cc1ccc(Br)cc1)Nc1cccc(Oc2ncnc3n[nH]cc23)c1`, the IC50 was > 10 µM in the assay with HeLa and > 100 µM in assay [1].

`O=C(Nc1ccc(Oc2ncnc3[nH]ncc23)cc1)Nc1ccc(C(F)(F)F)cc1Cl`: the results for the IC50 (with HeLa; in assay [1]) were > 10 µM and 8.46 µM, respectively.

On to `O=C(Nc1ccc(Br)cc1)Nc1cccc(Oc2ncnc3[nH]ncc23)c1`, for which the IC50 with HeLa was > 10 µM; in assay [1], > 100 µM.

On to `O=C(Nc1ccc(Oc2ncnc3n[nH]cc23)cc1)Nc1cccc(OC(F)(F)F)c1`, for which the IC50 in the assay with HeLa was > 10 µM; in assay [1] it was 17.8 µM.

On to `Cc1cccc(NC(=O)Nc2ccc(Oc3ncnc4[nH]ncc34)cc2)c1C`, for which the IC50 is > 10 µM with HeLa and 98.8 µM in assay [1].

Turning to `O=C(Cc1ccc(Br)cc1)Nc1ccc(Oc2ncnc3n[nH]cc23)cc1`, the figures for the IC50 (in the assay with HeLa; in assay [1]) were > 10 µM and 74.7 µM, respectively.

Turning to `O=C(Nc1ccc(Nc2ncnc3[nH]ncc23)cc1)Nc1ccc(C(F)(F)F)cc1`, the IC50 was > 10 µM in the assay with HeLa and > 100 µM in assay [1].

What is called Kd is a measure of binding affinity in units of concentration. Low readings indicate tighter binding, high ones weaker binding. For the molecule `O=C(Nc1ccc(Oc2ncnc3[nH]ncc23)cc1)Nc1ccc(C(F)(F)F)cc1`, the IC50 in assay [2] was 0.038 µM; in the assay with HeLa, > 10 µM; in assay [1], 1.2 µM; in assay [4], 0.032 µM. In addition, in assay [3], the dissociation constant (Kd) worked out at 0.91 µM.

As for `COc1cccc(NC(=O)Nc2ccc(Oc3ncnc4c3cnn4C)cc2)c1`, the IC50 in the assay with HeLa is > 10 µM; in assay [1], > 100 µM.

Regarding `O=C(Nc1ccc(Oc2ncnc3[nH]ncc23)cc1)Nc1cccc(C(F)(F)F)c1`, the results for the IC50 (in the assay on HeLa; in assay [1]) were > 10 µM and 1.05 µM, respectively. In assay [3], this molecule came in with a Kd of 0.0066 µM.

Regarding `Cn1ncc2c(Oc3ccc(NC(=O)Nc4ccc(C(F)(F)F)cc4)cc3)ncnc21`, the IC50 was > 10 µM in the assay on HeLa and > 100 µM in assay [1].

With `O=C(Nc1ccc(Oc2ncnc3[nH]ncc23)cc1)Nc1ccc(N2CCOCC2)cc1`, the IC50 was > 10 µM in the assay with HeLa and > 100 µM in assay [1].

As to `CNC(=O)c1cc(Oc2ccc(NC(=O)Nc3ccc(Cl)c(C(F)(F)F)c3)cc2)ccn1` [SORAFENIB], the figures for the IC50 (in the assay on HeLa; in assay [1]) were 4.16 µM and 2.6 µM, respectively.

Consider `O=C(Nc1ccc(Oc2ncnc3[nH]ncc23)cc1)Nc1cccc(F)c1`, for which the IC50 in the assay with HeLa was > 10 µM; in assay [1], 16.6 µM.

Regarding `O=C(Nc1ccc(Oc2ncnc3n[nH]cc23)cc1)NC1CCCCC1`, the IC50 is > 10 µM in the assay on HeLa and > 100 µM in assay [1].

`O=C(Nc1ccc(F)cc1)Nc1ccc(Oc2ncnc3[nH]ncc23)cc1`: the IC50 in the assay with HeLa is > 10 µM; in assay [1] it was 89.4 µM.

As to `O=C(Nc1ccc(Oc2ncnc3n[nH]cc23)cc1)Nc1cc(C(F)(F)F)cc(C(F)(F)F)c1`, the results for the IC50 (in the assay with HeLa; in assay [1]) were > 10 µM and 5.18 µM, respectively.

For `O=C(NCC1CCCCC1)Nc1ccc(Oc2ncnc3[nH]ncc23)cc1`, the IC50 in the assay on HeLa was > 10 µM; in assay [1] it was > 100 µM.

As to `O=C(Nc1ccc(C(F)(F)F)cc1)Nc1cccc(Oc2ncnc3[nH]ncc23)c1`, the IC50 was > 10 µM with HeLa and > 100 µM in assay [1].

Consider `O=C(Nc1ccc(Oc2ncnc3n[nH]cc23)cc1)c1ccc(Br)cc1`, for which the IC50 with HeLa was > 10 µM; in assay [1] it was 74.7 µM.

`COc1cccc(NC(=O)Nc2ccc(Nc3ncnc4[nH]ncc34)cc2)c1`: the IC50 in the assay with HeLa is > 10 µM; in assay [1], > 100 µM.
